Here are results for 92 compounds from PubChem BioAssay AID588478 (ICCB-Longwood Screening Facility, Harvard Medical School, 2011).

Each structure is given as a SMILES string. Several values for one entry are separate records, joined by “and”; a condition that tells them apart may be missing. Equal values may be shown once. The whole screen tested about 330,000 compounds, of which about 1,100 (0.33%) were called active. For the sample, actives were picked, then their nearest neighbours and some compounds at random. Values without a mark were called inactive.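 The calls were made as follows: active = mean inhibition over replicate wells above about 20% (limit read from the data); inactive = the rest.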

Ubiquitin carboxyl-terminal hydrolase isozyme L5 (Homo sapiens), sequence (Q9Y5K5 whole entry, looked up): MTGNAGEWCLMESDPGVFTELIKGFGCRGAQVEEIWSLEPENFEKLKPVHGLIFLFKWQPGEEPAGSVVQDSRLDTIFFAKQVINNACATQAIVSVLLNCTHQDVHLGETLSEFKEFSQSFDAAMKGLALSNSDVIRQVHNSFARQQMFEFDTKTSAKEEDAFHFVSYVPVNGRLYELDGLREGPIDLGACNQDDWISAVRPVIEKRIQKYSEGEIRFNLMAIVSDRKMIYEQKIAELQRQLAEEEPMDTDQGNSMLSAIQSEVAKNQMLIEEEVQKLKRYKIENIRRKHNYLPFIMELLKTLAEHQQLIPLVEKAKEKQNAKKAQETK

The target in the test is Ubiquitin carboxyl-terminal hydrolase isozyme L5 (Homo sapiens) (UniProt Q9Y5K5). In words: proteasome-bound UCH37 DUB activity blockers – biochemical, Ub-AMC cleavage, fluorescence, primary screen (AID 588478).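 Also: 0% = compound-free wells with enzyme and 100% = wells lacking proteasome.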 The following applies: purified proteasome/UCH37, Ub-AMC cleavage fluorescence; hits give high values; concentration not given here. In outline:
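System: Proteasome-associated human UCH37 deubiquitinase; Input: 0.15 nM proteasome in added enzyme buffer; Also added: Ub-AMC substrate from 1 µM stock; Incubation: 30 min compound-proteasome preincubation then 25 min substrate reaction, room temperature; Detection: fluorescence, ex 355 nm, em 460 nm; Read-out: % inhibition of Ub-AMC cleavage fluorescence; Benchmarks: no-proteasome and no-compound wells.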
In the case of `O=C(/C=C/c1ccccc1)c1ccoc1`, the inhibition (in general, the change of the read-out against control, counted positive when it falls) was 35.8% (active).
For `N#C/C(=C/c1ccc(N2CCOCC2)o1)C(=O)N1CCOCC1`, the inhibition was 33.4% (active).
As for `O=[N+]([O-])c1ccc2c(c1)Nc1nc3ccccc3nc1N2`, the figure is 0.978%; as for `CCOC(=O)CNC(=O)N1c2ccccc2Sc2ccccc21`, 5.96%; as for `COc1ccc(CC(=O)Nc2cccc(C(C)=NNC(=O)c3cccc([N+](=O)[O-])c3)c2)cc1`, 2.24%.
As for `CCCCCCC(=O)NN=CCc1ccccc1`, the figure is 0.89%; as for `CCCS(=O)(=O)N1CCC(C(=O)NCCCN(C)Cc2ccccc2)CC1`, -3.1%.
As for `CNC(=O)C(C#N)=c1sc(=CC(=O)OC)c(=O)n1-c1ccccc1`, the figure is 3.97%; as for `CCOC(=O)N1CCN(C(=O)CNC(=O)Cc2ccc(Cl)cc2)CC1`, 33.3% (active); as for `CCOC(=O)c1c(N=CC2=C(O)CC(C)(C)CC2=O)sc(C)c1C`, -1.87%.
In the case of `COC(=O)c1ccccc1-c1ccc(C=NNC(N)=O)o1`, the inhibition is -17.5%.
As to `Cn1cccc1/C=C1\SC(=S)N(NC(=O)c2ccc(Cl)cc2)C1=O`, the inhibition was 1.88%.
Consider `Oc1ccc(C=NNc2cccc3cccnc23)c(O)c1`, for which the inhibition is 1.33%.
Consider `CCOC(=O)c1c(C)[nH]c2c1-c1ccccc1C(=O)C2=O`, for which the inhibition is 72.6% (active).
The same measure for `COc1ccc(CNC(=O)C2(CC3CC(c4ccccc4)=NO3)CCN(C(=O)c3cccc(O)c3)CC2)cc1` (configuration not stated): 4.4%; for `O=C(N[C@@H](Cc1ccccc1)C(=O)OCc1ccccc1)c1nc[nH]c1C(=O)NC1CCNCC1`: -1.66%; for `CC(Oc1cccc(Cl)c1)c1ccnc2nc(N=CN(C)C)nn12` (configuration not stated): -41%.
As for `Cc1ccc(NC(=O)N2CCC(c3nc4c(nnn4Cc4c(F)cccc4Cl)c(=O)[nH]3)CC2)cc1`, the figure is 1.34%; as for `C[n+]1cn(N=Cc2ccccc2)c2ccccc21`, 0.369%.
As for `Nc1c(Cl)cc(-c2csc(N3CCCC3c3nc4cc(Cl)c(Cl)cc4n3CCOCCO)n2)cc1Cl` (configuration not stated), the figure is 28% (active); as for `Nc1nonc1C(=O)NN=Cc1ccc(-c2cccc([N+](=O)[O-])c2)o1`, 9.92%; as for `C(=Nn1cnnc1)c1ccc(OCc2cccc3ccccc23)cc1`, 2.25%.
In the case of `COc1cc(OC)cc(C(=O)NN=Cc2ccoc2)c1`, the inhibition was 1.2%.
The same measure for `O=S1(=O)CCC(=NNc2ccc(C(F)(F)F)cn2)c2cc(F)ccc21`: 0.609%; for `COC(=O)Cc1cc(=O)[nH]c(N=C(N)Nc2ccc(C)cc2C)n1`: -0.633%.
The same measure for `Cc1ccc2nc(C(Cl)(Cl)Cl)nc(NN=Cc3ccc([N+](=O)[O-])cc3)c2c1`: -0.00251%.
As for `O=C1C(Cl)=C(Oc2ccccc2)C(=O)c2ccccc21`, the figure is 73.8% (active); as for `COc1cc(C=NNS(=O)(=O)c2ccc(C)cc2)ccc1OCc1ccc(C(=O)O)cc1`, 3.97%; as for `CC(C)[C@H](NC(=O)OCc1ccccc1)C(=O)OCc1ccccc1`, 0.329%.
On to `CCOC(=O)c1ccccc1OC(=O)Oc1ccccc1C(=O)OCC`, for which the inhibition is 2.7%.
As for `C=CCn1c(=C(C#N)c2nnc3n2CCCCC3)sc(=Cc2ccc(Cl)cc2)c1=O`, the figure is 8.49%; as for `O=C(O)c1cc(C(=O)O)cc(-c2ccc(C=c3sc4nc5ccccc5n4c3=O)o2)c1`, 22.2% (active); as for `COc1ccc(C=NNC(=O)CSCC(=O)Nc2ccccc2)cc1`, 2.55%.
Take `Cc1cc(N2C(=O)C(=O)/C(=C(/O)c3ccc(Cl)cc3)C2c2cccc(Br)c2)no1` (configuration not stated): the inhibition is 6.56%.
The same measure for `O=C(NN=C/C(Br)=C/c1ccccc1)NC1CCCCC1`: 4.04%; for `Cc1cc(C)nc(SCC(=O)N(C)C)n1`: 4.9%.
The same measure for `Cc1cccc(OCC(=O)NN=C/C=C/c2ccc3c(c2)OCO3)c1C`: -10.5%.
In the case of `O=C(CC1OC(=O)c2ccccc21)NC1CCCCC1` (configuration not stated), the inhibition was 26% (active).
As for `CCOc1ccc(C=NNC(=O)CN2CCCCC2)cc1OCC`, the figure is 4.23%; as for `Cc1nn(Cc2ccc(Cl)cc2Cl)c(Cl)c1C=NNC(=O)CNc1cccc(C(F)(F)F)c1`, 5.09%; as for `COc1ccccc1Oc1ccc(N/C=C2/CCCC2=O)cc1`, 3.61%.
The same measure for `CN(Cc1ccccc1)C(=O)c1cccc(C(=O)N(C)Cc2ccccc2)c1`: 0.499%.
As for `COc1cc(NC(=O)COC(=O)c2ccc([N+](=O)[O-])s2)cc(OC)c1OC`, the figure is 70.6% (active); as for `CC(C)(C)n1c(=O)[nH]c2c(c1=O)CCC2`, -4.38%.
Take `O=c1[nH]c(CSc2ccccc2)nc2c1oc1ccccc12`: the inhibition was 3.26%.
As for `COc1cc(C=Nn2c(C)nc3ccccc3c2=O)ccc1O`, the figure is 12.2%.
As for `CC(=O)Oc1ccc2c(c1)C(=O)c1ccccc1C2=O`, the figure is 6.5%; as for `CCCn1c(C2CCCN2c2nc(-c3ccc(C)cc3)cs2)nc2cc(Cl)c(N3CCCCC3)cc21` (configuration not stated), 3.86%; as for `O=C(Cc1cccs1)NN=Cc1ccc(O)cc1`, 1.44%.
As for `COCCN1C=C2C(=O)C(C)(OC(=O)C3CCCC3)C(=O)C=C2C=C1c1ccsc1` (configuration not stated), the figure is 46.2% (active).
On to `CN(C)c1ccc(C=NNC(=O)c2nonc2N)cc1[N+](=O)[O-]`, for which the inhibition is 20.3% (active).
As for `CC(CC(=O)NCCc1ccccc1)=NNC(=O)COc1ccc(Br)cc1`, the inhibition is 3.08%.
The same measure for `Cc1ccc(Nc2cc(C)nc3c(C)ccc([N+](=O)[O-])c23)cc1`: 42.3% (active); for `O=C(CN(Cc1ccccc1)S(=O)(=O)c1ccc2c(c1)OCCO2)NN=Cc1cccc(Br)c1`: 0.583%; for `Clc1ccc(-c2csc(NN=Cc3cccnc3)n2)cc1`: 7.34%.
As for `COC(=O)c1ccc(-c2ccc(C=NN3C(=O)C4C5C=CC(CC5)C4C3=O)o2)cc1` (configuration not stated), the inhibition is -1.63%.
As for `O=C(NN=Cc1sc(N2CCCCC2)nc1-c1cccs1)C1CC1`, the figure is -4.87%; as for `O=C(O)C(c1ccccc1)N1C(=O)/C(=C\c2ccc(-c3cccc(Cl)c3)o2)SC1=S` (configuration not stated), 37.5% (active); as for `COc1ccc(Br)cc1C=Nn1c(COc2ccccc2)n[nH]c1=S`, 3.72%.
The same measure for `CN(C)C=Nc1sc2c(c1C#N)CCC2`: 9.38%; for `CON=C(C(=O)N[C@@H]1C(=O)N2C(C(=O)O)=C(COC(C)=O)CS[C@H]12)c1csc(N)n1`: 2.25% and 5.96%; for `O=C1c2ccccc2NC(c2ccco2)N1N=Cc1ccco1` (configuration not stated): -3.31%.
Regarding `CC(C)NC(=O)CC(=O)NN=Cc1ccccc1F`, the inhibition was 4.78%.
The same measure for `CON=C(C(=O)N[C@@H]1C(=O)N2C(C(=O)O)=C(COC(N)=O)CS[C@H]12)c1ccco1`: -2.85%; for `Cc1cc([N+](=O)[O-])cc(C=Nn2c(C)nc3ccccc3c2=O)c1O`: 12.9%; for `Cc1cc(=O)n2nc(N3CCCC(C(=O)NCCC4=CCCCC4)C3)sc2n1` (configuration not stated): 4.22%.
`Nc1nnnn1N=Cc1cc(Cl)ccc1O`: the inhibition is -10.7%.
The same measure for `COC(=O)c1nn(-c2ccccc2)c(Sc2ccc(Cl)cc2)c1C=NO`: -1.82%; for `CC1(OC(=O)CCc2ccccc2)C(=O)C=C2C=C(c3ccc(C#N)cc3)N(CCc3ccccn3)C=C2C1=O` (configuration not stated): 0.0366%; for `O=C(NN=Cc1cc2cc3c(cc2nc1Cl)OCO3)c1ccncc1`: -62.6%.
As for `Nc1nnnn1CC(=O)NN=Cc1cc([N+](=O)[O-])ccc1Cl`, the figure is 4.32%; as for `COc1ccc(S(=O)(=O)NCCCc2ccccc2)cc1`, 4.02%; as for `CCC(=O)/C=C1\Sc2ccccc2N1CC`, 23.7% (active).
The same measure for `C[C@H](NC(=O)c1ccccc1Cl)C(=O)OCC(=O)N1CCN(c2ccccc2)CC1`: 0.507%; for `COc1ccc(C(C)=NNC(=O)c2ccc(N(C)C)cc2)cc1`: 3.67%; for `C=C1CC(C(=O)NN=Cc2ccccc2)C1`: 1.24%.
Consider `Cn1c(=O)n(C)c2cc(C=Nn3cnnc3)ccc21`, for which the inhibition was -35.7%.
The same measure for `O=C(NN=Cc1cccs1)c1cc(-c2ccc(Cl)s2)[nH]n1`: 4.08%.
As for `CCS(=O)(=O)C1=NSC2=NC(=O)/C(=C\c3cc(C)n(-c4cccc(OC)c4)c3C)C(=N)N21`, the figure is -8.8%; as for `CC(CC(=O)Nc1ccc(Cl)cc1Cl)=NNC(=O)c1ccncc1`, 0.597%; as for `CCS(=O)(=O)N1CCCC(C(=O)NCCCN(C)Cc2ccccc2)C1` (configuration not stated), 29% (active).
As for `CCS(=O)(=O)N1CCCC(C(=O)NCc2ccc(C)cc2)C1` (configuration not stated), the figure is 9.8%; as for `CCOc1ccc(C=NNC(=O)c2nnn(-c3nonc3N)c2COc2ccc(F)cc2)cc1`, -139%; as for `O=C1C=C(NS(=O)(=O)c2ccccc2)C(=O)c2ccccc21`, 16.2%.
As to `COC1(C2=NCCN2)COc2ccccc2O1` (configuration not stated), the inhibition was 22.9% (active).
As for `O=c1c(=Cc2ccco2)sc2nc(-c3ccccc3Br)nn12`, the figure is 4.51%; as for `C#CCOCCOCCOCCNc1nc(N2CCN(C(=O)[C@H](CCCN=C(N)N)n3cc(C(N)[C@@H](C)CC)nn3)CC2)nc(N2CCN(C(=O)[C@H](CO)n3cc([C@@H](N)C(C)C)nn3)CC2)n1` (some centres not stated), 3.95%.
The same measure for `CC(=NNC(=O)c1cccs1)c1ccc(NC(=O)COc2ccc(Cl)cc2)cc1`: -42%; for `O=C1/C(=C\Nc2ccccc2)CCN1c1ncccn1`: 21% (active).
For the compound `CCN1C[C@@H]2[C@@H]3C(=O)N(Cc4ccccc4)C(=O)[C@@H]3[C@](C)(C1=O)N2C(=O)c1ccc(C(C)(C)C)cc1`, the inhibition was 28.4% (active).
As for `O=C(O)c1cc(NN=Cc2ccncc2)ccc1Cl`, the figure is 14.4%; as for `CC(C)COc1ccc(C(=O)OCC(=O)NCCC2=CCCCC2)cc1`, 1.87%.
